The results in this text go back to ChEMBL document CHEMBL2401666, “Structure-based design of novel HCV NS5B thumb pocket 2 allosteric inhibitors with submicromolar gt1 replicon potency: discovery of a quinazolinone chemotype” (Bioorg Med Chem Lett, 2013).

The half-life is the time needed for the level to fall by half in the phase considered. As a reminder, the logD is lipophilicity at a set pH, counting ionised and neutral species.

The nature of series [1]: Half life in rat liver microsomes at 2 uM. The series is classed as ADME, Microsome. A general note: Liver microsomes are vesicles of endoplasmic reticulum, rich in cytochrome P450 enzymes.
A short description of series [2]: Permeability across apical to basolateral side in human Caco2 cells at 10 uM. The format is ADME, cell-based. Particulars: Caco-2, read-out: permeability. In short, it runs like this:
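Caco-2 monolayer, apical-to-basolateral transport at 10 µM across a pH 6.8–7.4 gradient; apparent permeability in cm/s ×10^-6.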
On the technique in general: Caco-2 monolayers are a common model of the intestinal barrier.

Series [3] is described as follows: Half life in human liver microsomes at 2 uM. The format is ADME, Microsome.
Series [4] is described as follows: Lipophilicity, log D of the compound at pH 7.4. The series is classed as physicochemical. Particulars: buffer.

Molecules are shown by their SMILES.

For `Cc1ccc(Cn2cnc(=O)c3cc(Oc4ncccc4C(F)(F)F)ccc32)c(F)c1`, the half-life at 2 µM in series [1] was 0.25 h; in series [3], 0.75 h. Further, the Papp A→B at 10 µM in series [2] was 8.4 ×10⁻⁶ cm/s. This molecule had a logD in series [4] of 3.8.

Regarding `CC(C)N(c1ccc(Oc2ccccc2C(F)(F)F)cc1C(=O)O)C(=O)[C@H]1CC[C@H](C)CC1`, the half-life at 2 µM in series [1] came to 1.53 h; in series [3], 1.98 h. The Papp A→B at 10 µM in series [2] stood at 17 ×10⁻⁶ cm/s.

For the molecule `COc1ccnc(Oc2ccc3c(c2)c(=O)ncn3Cc2c(F)cc(F)cc2F)c1C(F)(F)F`, the half-life at 2 µM in series [1] was determined as 0.25 h; in series [3], 1.4 h. In series [2], the Papp A→B at 10 µM is 7.9 ×10⁻⁶ cm/s. This molecule came in with a logD in series [4] of 3.3.

For `COc1ccnc(Oc2ccc3c(c2)c(=O)ncn3Cc2ccc(F)cc2F)c1C(F)(F)F`, the half-life at 2 µM was determined as 0.433 h in series [1] and 1.33 h in series [3]. For the same molecule, in series [2], the Papp A→B at 10 µM stood at 11 ×10⁻⁶ cm/s. Besides, the logD in series [4] turned out to be 3.5.

`CC(C)N(c1ccc(Oc2ncccc2C(F)(F)F)cc1C(=O)O)C(=O)[C@H]1CC[C@H](C)CC1`: the values for the half-life at 2 µM in series [1] and in series [3] were 1 h and 1.15 h, respectively. The Papp A→B at 10 µM in series [2] came to 19 ×10⁻⁶ cm/s.

Take `O=c1ncn(Cc2ccc(Br)cc2F)c2ccc(Oc3ncccc3C(F)(F)F)cc12`: the half-life at 2 µM is 1 h in series [1] and 1.55 h in series [3]. The Papp A→B at 10 µM in series [2] is 7.1 ×10⁻⁶ cm/s.

Molecule `Cc1ccc(Cn2cnc(=O)c3cc(Oc4ncccc4C(F)(F)F)ccc32)cc1` had a logD in series [4] of 3.7.

For the molecule `COc1ccc2c(c1)c(=O)ncn2Cc1ccc(F)cc1F`, the logD in series [4] was found to be 1.8.

As for `O=c1ncn(Cc2c(F)cc(F)cc2F)c2ccc(Oc3ncccc3C(F)(F)F)cc12`, the half-life at 2 µM came to 0.633 h in series [1] and 2.05 h in series [3]. Moreover, the Papp A→B at 10 µM in series [2] was determined as 12 ×10⁻⁶ cm/s. For the same molecule, the logD in series [4] was 3.3.

Molecule `O=c1ncn(CC2CCCC2)c2ccc(Oc3ncccc3C(F)(F)F)cc12` displayed a logD in series [4] of 3.3.

The molecule `O=c1nc[nH]c2ccc(Oc3ncccc3C(F)(F)F)cc12` yielded a log distribution coefficient (logD) in series [4] of 2.5.

As to `O=c1ncn(Cc2c(F)cc(F)cc2F)c2ccc(Oc3ccccc3C(F)(F)F)cc12`, the logD in series [4] was determined as 4.2.

Take `O=c1ncn(Cc2c(F)cc(F)cc2F)c2ccc(Oc3cnccc3C(F)(F)F)cc12`: the logD in series [4] stood at 3.

For the molecule `O=c1ncn(Cc2c(F)cc(F)cc2F)c2ccc(Oc3cccnc3C(F)(F)F)cc12`, the values for the half-life at 2 µM in series [1] and in series [3] were 0.367 h and over 5 h, respectively. In series [2], the Papp A→B at 10 µM was 11 ×10⁻⁶ cm/s. The same molecule displayed a logD in series [4] of 2.9.

Consider `O=c1ncn(Cc2ccc(F)cc2F)c2ccc(Oc3ccncc3C(F)(F)F)cc12`, for which the logD in series [4] came out at 3.

In series [4], `O=c1ncn(Cc2ccc(F)cc2F)c2cc(F)c(Oc3ncccc3C(F)(F)F)cc12` had a pH-dependent lipophilicity (logD) of 3.9.

Regarding `O=c1ncn(Cc2ccc(F)cc2F)c2ccc(Oc3ncccc3C(F)(F)F)cc12`, the half-life at 2 µM in series [1] worked out at 0.517 h; in series [3] it was 1.83 h. The Papp A→B at 10 µM in series [2] worked out at 13 ×10⁻⁶ cm/s.

`O=c1ncn(Cc2c(F)cc(F)cc2F)c2ccc(Oc3ccccc3)cc12` had a log distribution coefficient (logD) in series [4] of 3.2.
